In ChEMBL document CHEMBL4364292, “Discovery of a Potent and Selective CCR4 Antagonist That Inhibits Treg Trafficking into the Tumor Microenvironment” (J Med Chem, 2019):
Blank lines part the entries; values can stand above or below the compound they belong to.

Assays:
[1] = molecular target: T1, C-C chemokine receptor type 4 (Homo sapiens, UniProt P51679); assay: Antagonist activity at human CCR4 expressed in rat chem-5 cells assessed as inhibition of CCL22-induced calcium flux measured at 2.5 secs time interval for 45 secs by fluorescence assay; assay type: functional, cell-based
T1 sequence (P51679 whole entry): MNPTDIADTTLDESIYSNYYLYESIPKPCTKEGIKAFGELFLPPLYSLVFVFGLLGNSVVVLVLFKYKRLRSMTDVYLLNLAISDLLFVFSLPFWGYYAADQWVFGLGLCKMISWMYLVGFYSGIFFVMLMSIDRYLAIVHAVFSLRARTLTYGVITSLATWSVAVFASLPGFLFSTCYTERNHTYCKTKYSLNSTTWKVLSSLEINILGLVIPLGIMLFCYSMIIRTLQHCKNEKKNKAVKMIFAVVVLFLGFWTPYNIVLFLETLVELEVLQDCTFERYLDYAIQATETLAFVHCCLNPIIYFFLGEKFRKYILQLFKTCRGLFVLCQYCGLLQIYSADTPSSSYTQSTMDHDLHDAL
Outline: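 Calcium flux functional readout of CCR4 antagonism, run without serum; IC50 reported.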

[2] = AUCinfinity in rat at 0.5 mg/kg, iv; assay type: ADME, organism-based; parameters: dose 0.5 mg/kg, route intravenous, time infinity; conditions: in vivo
[3] = Hepatic clearance in rat at 0.5 mg/kg, iv; assay type: ADME, organism-based; conditions: in vivo
Cytochrome P450 2C19 = Cytochrome P450 2C19 (Homo sapiens, UniProt P33261); assay: Inhibition of CYP2C19 (unknown origin); assay type: ADME
Sequence of Cytochrome P450 2C19 (P33261 whole entry): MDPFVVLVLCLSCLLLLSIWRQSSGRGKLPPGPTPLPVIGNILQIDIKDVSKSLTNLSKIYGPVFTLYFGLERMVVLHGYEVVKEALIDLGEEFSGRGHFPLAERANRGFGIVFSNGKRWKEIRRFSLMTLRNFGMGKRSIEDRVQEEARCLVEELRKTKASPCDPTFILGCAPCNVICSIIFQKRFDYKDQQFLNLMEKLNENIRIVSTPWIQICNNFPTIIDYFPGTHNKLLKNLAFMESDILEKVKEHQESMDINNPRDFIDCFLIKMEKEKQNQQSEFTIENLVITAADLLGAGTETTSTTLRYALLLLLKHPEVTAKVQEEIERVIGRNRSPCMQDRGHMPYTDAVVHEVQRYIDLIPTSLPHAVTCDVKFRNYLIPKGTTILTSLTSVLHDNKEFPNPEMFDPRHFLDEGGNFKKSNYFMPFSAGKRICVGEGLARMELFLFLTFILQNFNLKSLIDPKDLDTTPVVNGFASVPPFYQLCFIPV
Outline: (§1)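 CYP inhibition tested against 1A2, 2C9, 2C19, 2D6 and 3A4; IC50 in μM.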

[4] = Oral bioavailability in rat at 2 mg/kg, po; assay type: ADME, organism-based; conditions: in vivo
[5] = AUC(0 to infinity) in rat at 2 mg/kg, po; assay type: ADME, organism-based; parameters: dose 2 mg/kg, route oral, time infinity; conditions: in vivo
[6] = Hepatic clearance in rat at 0.5 mg/kg, iv or 2 mg/kg, po; assay type: ADME, organism-based; conditions: in vivo
Cytochrome P450 3A4 = Cytochrome P450 3A4 (Homo sapiens, UniProt P08684); assay: Inhibition of CYP3A4 (unknown origin); assay type: ADME; outline: as §1
Sequence of Cytochrome P450 3A4 (P08684 whole entry): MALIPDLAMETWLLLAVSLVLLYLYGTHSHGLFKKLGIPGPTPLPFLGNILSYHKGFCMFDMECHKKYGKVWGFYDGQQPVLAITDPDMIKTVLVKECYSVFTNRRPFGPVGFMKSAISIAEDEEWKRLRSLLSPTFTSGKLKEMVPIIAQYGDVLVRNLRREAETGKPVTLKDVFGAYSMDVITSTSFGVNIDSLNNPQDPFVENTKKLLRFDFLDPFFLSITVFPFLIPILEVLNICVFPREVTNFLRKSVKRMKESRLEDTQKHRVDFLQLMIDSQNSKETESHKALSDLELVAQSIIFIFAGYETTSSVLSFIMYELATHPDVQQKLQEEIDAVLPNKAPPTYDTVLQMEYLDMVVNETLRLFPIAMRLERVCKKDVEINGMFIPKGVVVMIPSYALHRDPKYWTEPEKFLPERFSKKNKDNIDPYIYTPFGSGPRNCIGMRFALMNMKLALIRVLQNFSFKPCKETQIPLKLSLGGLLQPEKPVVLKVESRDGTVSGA

Cytochrome P450 2D6 = Cytochrome P450 2D6 (Homo sapiens, UniProt P10635); assay: Inhibition of CYP2D6 (unknown origin); assay type: ADME; outline: as §1
Sequence of Cytochrome P450 2D6 (P10635 whole entry): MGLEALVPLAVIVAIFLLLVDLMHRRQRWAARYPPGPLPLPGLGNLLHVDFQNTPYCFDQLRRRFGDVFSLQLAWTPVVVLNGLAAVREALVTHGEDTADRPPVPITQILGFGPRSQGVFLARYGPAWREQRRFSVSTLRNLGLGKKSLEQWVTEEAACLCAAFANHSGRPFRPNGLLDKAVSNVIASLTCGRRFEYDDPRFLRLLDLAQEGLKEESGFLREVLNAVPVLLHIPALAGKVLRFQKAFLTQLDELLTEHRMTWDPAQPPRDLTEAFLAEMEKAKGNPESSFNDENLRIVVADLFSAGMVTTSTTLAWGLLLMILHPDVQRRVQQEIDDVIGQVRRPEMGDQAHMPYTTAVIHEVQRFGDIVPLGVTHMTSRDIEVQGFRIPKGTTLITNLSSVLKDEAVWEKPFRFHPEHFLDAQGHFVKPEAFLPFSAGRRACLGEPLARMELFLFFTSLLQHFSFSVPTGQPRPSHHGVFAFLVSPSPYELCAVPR

[7] = Terminal half-life in rat at 0.5 mg/kg, iv or 2 mg/kg, po; assay type: ADME, organism-based; conditions: in vivo, read-out: beta t1/2 (converted)
Cytochrome P450 2C9 = Cytochrome P450 2C9 (Homo sapiens, UniProt P11712); assay: Inhibition of CYP2C9 (unknown origin); assay type: ADME; outline: as §1
Sequence of Cytochrome P450 2C9 (P11712 whole entry): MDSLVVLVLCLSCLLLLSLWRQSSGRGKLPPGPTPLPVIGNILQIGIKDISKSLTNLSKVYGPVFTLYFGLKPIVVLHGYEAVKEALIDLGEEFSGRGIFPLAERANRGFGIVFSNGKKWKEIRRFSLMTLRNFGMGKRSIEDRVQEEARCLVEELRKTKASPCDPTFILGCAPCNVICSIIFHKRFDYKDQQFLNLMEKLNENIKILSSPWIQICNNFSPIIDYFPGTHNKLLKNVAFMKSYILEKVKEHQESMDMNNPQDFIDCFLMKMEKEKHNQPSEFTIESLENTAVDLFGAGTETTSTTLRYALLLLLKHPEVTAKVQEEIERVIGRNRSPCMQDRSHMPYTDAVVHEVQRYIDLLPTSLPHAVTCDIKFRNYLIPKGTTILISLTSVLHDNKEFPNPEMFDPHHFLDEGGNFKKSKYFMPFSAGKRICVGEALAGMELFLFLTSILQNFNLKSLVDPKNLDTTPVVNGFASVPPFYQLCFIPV

[8] = Stability in human hepatocytes assessed as compound remaining incubated for 60 mins under shaking condition by LC-MS/MS analysis; assay type: ADME, cell-based, Hepatocyte; conditions: read-out: Stability
Outline: (§2)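 Human and rat hepatocytes exposed to compound; percent parent remaining reported.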

[9] = Volume of distribution at steady state in rat at 0.5 mg/kg, iv or 2 mg/kg, po; assay type: ADME, organism-based; conditions: in vivo, read-out: Vdss
[10] = Stability in rat hepatocytes assessed as compound remaining incubated for 60 mins under shaking condition by LC-MS/MS analysis; assay type: ADME, cell-based, Hepatocyte; conditions: read-out: Stability; outline: as §2
Cytochrome P450 1A2 = molecular target: T2, Cytochrome P450 1A2 (Homo sapiens, UniProt P05177); assay: Inhibition of CYP1A2 (unknown origin); assay type: ADME; outline: as §1
T2 sequence (P05177 whole entry): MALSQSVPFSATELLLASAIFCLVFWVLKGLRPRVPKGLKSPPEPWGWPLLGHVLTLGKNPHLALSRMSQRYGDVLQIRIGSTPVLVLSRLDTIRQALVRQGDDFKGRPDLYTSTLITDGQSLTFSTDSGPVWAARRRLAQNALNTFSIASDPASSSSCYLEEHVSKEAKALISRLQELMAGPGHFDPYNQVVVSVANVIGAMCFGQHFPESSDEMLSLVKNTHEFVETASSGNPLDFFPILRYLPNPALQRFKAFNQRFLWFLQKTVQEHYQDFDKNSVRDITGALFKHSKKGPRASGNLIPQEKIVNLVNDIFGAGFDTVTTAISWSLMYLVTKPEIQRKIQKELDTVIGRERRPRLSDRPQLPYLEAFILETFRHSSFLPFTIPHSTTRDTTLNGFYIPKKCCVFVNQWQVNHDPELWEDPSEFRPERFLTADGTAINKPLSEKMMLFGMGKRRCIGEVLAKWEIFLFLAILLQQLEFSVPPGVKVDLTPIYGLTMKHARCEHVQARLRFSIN

[11] = Bioavailability in rat; assay type: ADME, organism-based; conditions: in vivo

IC50 [1]: 42 nM
SMILES: Cc1nn([C@H](C)c2ccc(Cl)cc2Cl)c2nc(N3CC[C@H](N4CCCCC4)[C@H](C)C3)cnc12

IC50 [1]: 41 nM
SMILES: Cc1nn([C@H](C)c2ccc(Cl)cc2Cl)c2nc(N3CC[C@H](N4CCC[C@H]4CCC#N)[C@H](C)C3)cnc12

AUC(0-inf) [2]: 217 ng·h/mL
IC50 [1]: 126 nM
CLH [3]: 38.3 mL/min/kg
SMILES: Cc1nn(C(C)c2ccc(Cl)cc2Cl)c2nc(N3CCC(N4CCCCC4)C(C)C3)cnc12 (stereo unspecified)

IC50 [1]: 2580 nM
SMILES: CC(c1ccc(Cl)cc1Cl)n1ncc2ncc(N3CCC(N4CCCCC4)CC3)nc21 (stereo unspecified)

IC50 (Cytochrome P450 2C19): > 10000 nM
bioavailability [4]: 7%
AUC(0-inf) [5]: 23.2 ng·h/mL
CLH [6]: 114.6 mL/min/kg
IC50 (Cytochrome P450 3A4): > 10000 nM
IC50 (Cytochrome P450 2D6): > 10000 nM
IC50 [1]: 27 nM
half-life [7]: 2.1 h
IC50 (Cytochrome P450 2C9): > 10000 nM
remaining at 1 h [8]: 74%
Vd [9]: 13.4 L/kg
remaining at 1 h [10]: 19%
IC50 (Cytochrome P450 1A2): > 10000 nM
SMILES: C[C@@H]1CN(c2cnc3c(C#N)nn([C@H](C)c4ccc(Cl)cc4Cl)c3n2)CC[C@@H]1N1CCC[C@H]1CO

AUC(0-inf) [2]: 82 ng·h/mL
IC50 [1]: 228 nM
CLH [3]: 101.7 mL/min/kg
SMILES: CC1CN(c2cnc3c(C(N)=O)nn(C(C)c4ccc(Cl)cc4Cl)c3n2)CCC1N1CCCCC1 (stereo unspecified)

IC50 [1]: 69 nM
SMILES: Cc1nn([C@H](C)c2ccc(Cl)cc2Cl)c2nc(N3CC[C@H](N4CCCC4)[C@H](C)C3)cnc12

IC50 [1]: 670 nM
SMILES: Cc1nn([C@H](C)c2ccc(Cl)cc2Cl)c2nc(N3CC[C@H](N4CCC[C@H]4C(=O)O)[C@H](C)C3)cnc12

IC50 [1]: 275 nM
bioavailability [11]: 25%
SMILES: CC(c1ccc(Cl)cc1Cl)n1ncc2ncc(C3=CCN(C(=O)[C@H]4CCCCN4)CC3)nc21 (stereo partly specified)

IC50 [1]: 384 nM
SMILES: C[C@@H]1CC(c2cnc3c(C#N)nn([C@H](C)c4ccc(Cl)cc4Cl)c3n2)=CC[C@@H]1N1CCC[C@H]1C(C)(C)O

IC50 [1]: 54 nM
bioavailability [11]: 7%
SMILES: C[C@@H](Nc1cncc(C2=CCN(C(=O)[C@H]3CCCCN3)CC2)n1)c1ccc(Cl)cc1Cl

IC50 [1]: 54 nM
remaining at 1 h [8]: 97%
remaining at 1 h [10]: 71%
SMILES: C[C@@H]1CC(c2cnc3c(C#N)nn([C@H](C)c4ccc(Cl)cc4Cl)c3n2)=CC[C@@H]1N1CCC[C@H]1C(N)=O

IC50 [1]: 36 nM
remaining at 1 h [8]: 99%
remaining at 1 h [10]: 35%
SMILES: Cc1nn([C@H](C)c2ccc(Cl)cc2Cl)c2nc(C3=CC[C@H](N4CCC[C@H]4CO)[C@H](C)C3)cnc12

IC50 [1]: 32 nM
SMILES: Cc1nn([C@H](C)c2ccc(Cl)cc2Cl)c2nc(N3CC[C@H](N4CCC[C@H]4CCS(N)(=O)=O)[C@H](C)C3)cnc12
